Series [1] in a line: Oral bioavailability in Han Wistar rat assessed as ratio of AUC (0 to infinity) at 10 mg/kg, po normalized to 2 mg/kg, iv. The format is ADME, organism-based. The note with it: in vivo.
Series [2] relates to Rattus norvegicus. The series can be described thus: Inhibition of MK-801-induced cognitive function in po dosed Long Evans rat administered 60 mins prior to MK801 challenge measured after 1 hr by novel object recognition test. The note with it: read-out: MED. The format is functional. The method, boiled down:
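NOR in rats: vehicle or test compound (0.3-30 mg/kg po) 60 min before the sample trial, and MK-801 (0.03 mg/kg ip) 30 min before. Sample trial was 5 min with two identical objects. Choice trial, 1 h later, was 5 min with one familiar and one novel object. N = 10 per group.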

Series [3] has as its target Neuronal acetylcholine receptor; alpha4/beta2 (Homo sapiens, UniProt P17787+P43681). The series can be described thus: Agonist activity at alpha4beta2 nAChR. Type of series: functional.
In series [4] the target is T1, 5-hydroxytryptamine receptor 3A (Homo sapiens, UniProt P46098).
T1 sequence (P46098 whole entry): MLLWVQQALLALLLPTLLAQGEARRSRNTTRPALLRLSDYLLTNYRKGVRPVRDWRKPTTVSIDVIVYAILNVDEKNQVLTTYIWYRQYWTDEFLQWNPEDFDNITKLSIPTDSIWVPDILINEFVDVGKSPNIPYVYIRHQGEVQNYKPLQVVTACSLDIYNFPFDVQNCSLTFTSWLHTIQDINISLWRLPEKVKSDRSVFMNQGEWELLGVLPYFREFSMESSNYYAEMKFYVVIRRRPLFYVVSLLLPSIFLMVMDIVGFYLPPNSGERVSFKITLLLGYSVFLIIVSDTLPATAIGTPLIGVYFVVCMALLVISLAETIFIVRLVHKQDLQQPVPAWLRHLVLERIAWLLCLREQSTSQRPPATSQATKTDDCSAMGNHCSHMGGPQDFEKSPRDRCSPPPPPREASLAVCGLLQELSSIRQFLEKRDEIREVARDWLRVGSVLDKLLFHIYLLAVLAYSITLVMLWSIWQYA
As to the kind of experiment: Antagonist activity at human 5HT3A receptor expressed in HEK293 cells by FLIPR assay.

Series [5] in a line: Solubility in ammonium acetate buffer at pH 7.4 by pseudothermodynamic equilibrium assay. The format is physicochemical.
The target of series [6] is CYP3A4 (Homo sapiens, UniProt P08684). The series can be described thus: Inhibition of CYP3A4 at 3 uM by Gentest method. Type of series: ADME.
Chain of CYP3A4 (Homo sapiens, UniProt P08684) (P08684 whole entry): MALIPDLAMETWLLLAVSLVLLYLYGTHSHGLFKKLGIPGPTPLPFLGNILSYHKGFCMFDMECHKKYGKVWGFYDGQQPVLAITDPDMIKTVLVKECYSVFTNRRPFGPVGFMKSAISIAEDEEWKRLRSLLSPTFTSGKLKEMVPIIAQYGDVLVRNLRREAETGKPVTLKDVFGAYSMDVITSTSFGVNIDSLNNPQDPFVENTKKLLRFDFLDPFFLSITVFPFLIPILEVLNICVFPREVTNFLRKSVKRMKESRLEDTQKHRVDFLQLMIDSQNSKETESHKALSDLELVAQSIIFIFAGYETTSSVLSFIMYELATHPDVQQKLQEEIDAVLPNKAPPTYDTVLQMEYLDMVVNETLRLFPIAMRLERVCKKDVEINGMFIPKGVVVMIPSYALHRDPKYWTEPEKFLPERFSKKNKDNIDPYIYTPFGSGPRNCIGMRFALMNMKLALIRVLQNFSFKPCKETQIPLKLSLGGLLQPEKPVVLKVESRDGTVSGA
A short description of series [7]: AUC (last) in Long Evans rat at 3 mg/kg, po. Type of series: ADME, organism-based. Details: time 0 - last, dose 3 mg/kg, route oral. The note with it: plasma. The method, boiled down: (§1)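 Male Long Evans rats (6-8 weeks, 250-550 g) given a single 3 mg/kg oral dose as a solution in 2% Tween, 0.5% methocell in water. Plasma sampled over 6 h. Levels measured by LC-MS/MS after acetonitrile protein precipitation with internal standard; detection limit 1 ng/mL.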

A short description of series [8]: Tmax in Long Evans rat at 3 mg/kg, po. The format is ADME, organism-based. The arrangement: dose 3 mg/kg, route oral. Particulars: in vivo. Put shortly:
as §1

The next series concerns the target CYP2C9 (Homo sapiens, UniProt P11712). The series can be described thus: Inhibition of CYP2C9 at 3 uM by Gentest method. The format is ADME.
The target of series [9] is T2, Alpha-2A adrenergic receptor (Homo sapiens, UniProt P08913).
T2 sequence (P08913 whole entry): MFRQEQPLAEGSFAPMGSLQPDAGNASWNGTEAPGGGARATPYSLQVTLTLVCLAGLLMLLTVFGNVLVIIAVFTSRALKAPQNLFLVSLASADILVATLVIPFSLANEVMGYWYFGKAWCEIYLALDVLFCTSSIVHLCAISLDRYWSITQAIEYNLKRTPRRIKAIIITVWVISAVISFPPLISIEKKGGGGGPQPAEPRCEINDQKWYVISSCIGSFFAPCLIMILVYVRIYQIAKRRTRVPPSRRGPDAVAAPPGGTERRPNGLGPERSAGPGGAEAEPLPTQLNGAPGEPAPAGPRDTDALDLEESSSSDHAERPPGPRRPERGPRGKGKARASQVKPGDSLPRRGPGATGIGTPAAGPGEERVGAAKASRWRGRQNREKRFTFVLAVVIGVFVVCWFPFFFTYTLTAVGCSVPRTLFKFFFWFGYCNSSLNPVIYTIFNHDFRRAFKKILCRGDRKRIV
The series can be described thus: Binding affinity to adrenergic alpha2A receptor. The method, boiled down: (§2)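 Screened at 10 μM in a panel of about 70 receptor binding sites (Novascreen).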

A short description of series [10]: AUC (0 to infinity) in brain of Han Wistar rat at 2 mg/kg, po. Type of series: ADME, organism-based. Details: time infinity, dose 2 mg/kg, route oral.
The nature of series [11]: Ratio of drug level from brain to plasma in Han Wistar rat at 2 mg/kg, po. The arrangement: dose 2 mg/kg, route oral. Particulars: read-out: BPR. Type of series: ADME, organism-based. Put shortly:
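Male Han Wistar rats received a single 2 mg/kg po dose. Ratio calculated from brain and plasma AUC0-inf.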

The next series concerns the target CYP2D6 (Homo sapiens, UniProt P10635). The series can be described thus: Inhibition of CYP2D6 at 3 uM by Gentest method. Type of series: ADME.
In series [12] the target is 5-hydroxytryptamine receptor 4 (Homo sapiens, UniProt Q13639). The series can be described thus: Binding affinity to 5HT4 receptor. The method, boiled down: as §2
Chain of 5-hydroxytryptamine receptor 4 (Q13639 whole entry): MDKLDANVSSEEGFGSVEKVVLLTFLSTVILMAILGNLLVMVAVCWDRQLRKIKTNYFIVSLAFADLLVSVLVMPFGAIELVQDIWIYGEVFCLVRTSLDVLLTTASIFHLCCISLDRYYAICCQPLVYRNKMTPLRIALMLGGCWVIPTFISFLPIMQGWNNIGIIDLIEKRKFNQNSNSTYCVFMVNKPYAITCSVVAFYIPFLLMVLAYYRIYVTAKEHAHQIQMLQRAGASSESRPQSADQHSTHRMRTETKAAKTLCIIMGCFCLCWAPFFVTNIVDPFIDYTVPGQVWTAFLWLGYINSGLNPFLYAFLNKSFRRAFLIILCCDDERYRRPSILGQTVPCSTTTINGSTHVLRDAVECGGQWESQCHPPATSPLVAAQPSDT
Series [13] can be described thus: AUC (0 to infinity) in plasma of Han Wistar rat at 2 mg/kg, po. The format is ADME, organism-based. The arrangement: time infinity, dose 2 mg/kg, route oral.
A short description of series [14]: Half life in Han Wistar rat at 10 mg/kg, po and 2 mg/kg, iv. Type of series: ADME, organism-based. The note with it: in vivo.
Series [15] is described as follows: Intrinsic clearance in rat liver microsomes by LC-MS/MS analysis. Type of series: ADME, Microsome. Put shortly:
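Rat liver microsomes (0.633 mg/mL protein in 0.1 M potassium phosphate pH 7.4 with EDTA) were incubated with test compound and NADPH regenerating agent for 15 min at 37 °C, against a time-0 control, in duplicate. Reactions were quenched with cold acetonitrile, centrifuged, and supernatants analyzed by LC-MS.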
(In general: Microsomes from liver hold many membrane-bound enzymes, among them those of drug oxidation.)

The test system of series [16] is Rattus norvegicus. As to the kind of experiment: Cmax in Long Evans rat at 3 mg/kg, po. The format is ADME, organism-based. The arrangement: dose 3 mg/kg, route oral. The note with it: in vivo. The method, boiled down: as §1
The target of series [17] is T3, Alpha-2B adrenergic receptor (Homo sapiens, UniProt P18089).
T3 sequence (P18089 whole entry): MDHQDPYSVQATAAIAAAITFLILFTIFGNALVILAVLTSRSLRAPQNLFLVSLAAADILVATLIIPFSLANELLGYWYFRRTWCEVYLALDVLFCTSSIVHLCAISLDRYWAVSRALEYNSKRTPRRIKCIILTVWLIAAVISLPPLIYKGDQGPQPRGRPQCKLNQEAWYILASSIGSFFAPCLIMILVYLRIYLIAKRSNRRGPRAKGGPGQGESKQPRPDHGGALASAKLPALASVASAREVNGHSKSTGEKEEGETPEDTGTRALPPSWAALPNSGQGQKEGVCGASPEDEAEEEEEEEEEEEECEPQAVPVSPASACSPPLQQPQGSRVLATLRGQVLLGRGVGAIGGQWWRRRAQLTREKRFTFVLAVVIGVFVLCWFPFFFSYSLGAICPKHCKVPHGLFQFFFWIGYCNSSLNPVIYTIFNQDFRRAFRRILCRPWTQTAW
The series can be described thus: Binding affinity to adrenergic alpha2B receptor. The method, boiled down: as §2

For series [18], the system named is CYP3A4. The series can be described thus: Metabolic stability assessed as compound remaining after 1 hr in presence of human CYP3A4. Particulars: read-out: Stability. The format is ADME.
For series [19], the system named is Rattus norvegicus. As to the kind of experiment: Inhibition of MK-801-induced perceptual processing in po dosed Long Evans rat administered 60 mins prior to MK801 challenge measured after 1 hr by prepulse inhibition test. The note with it: read-out: MED. Type of series: functional. The method, boiled down:
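Rat prepulse inhibition: test compound (1-30 mg/kg) given po 60 min and MK-801 (0.085 mg/kg) sc 10 min before testing. After 5 min at 64 dB background, 61 trials were run: 120 dB pulse alone or with a 69/74/79 dB prepulse 100 ms earlier. PPI = 100 - (prepulse/pulse startle × 100). Chronic arm: 3 mg/kg po daily for 14 days.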

The results in this text go back to ChEMBL document CHEMBL1155527 (J Med Chem, 2010).

Values after ≈ are worked out from the molar mass of the structure shown. Where only a bound is given, the exact number is not on record here.

Chain of Neuronal acetylcholine receptor; alpha4/beta2 (P17787 whole entry): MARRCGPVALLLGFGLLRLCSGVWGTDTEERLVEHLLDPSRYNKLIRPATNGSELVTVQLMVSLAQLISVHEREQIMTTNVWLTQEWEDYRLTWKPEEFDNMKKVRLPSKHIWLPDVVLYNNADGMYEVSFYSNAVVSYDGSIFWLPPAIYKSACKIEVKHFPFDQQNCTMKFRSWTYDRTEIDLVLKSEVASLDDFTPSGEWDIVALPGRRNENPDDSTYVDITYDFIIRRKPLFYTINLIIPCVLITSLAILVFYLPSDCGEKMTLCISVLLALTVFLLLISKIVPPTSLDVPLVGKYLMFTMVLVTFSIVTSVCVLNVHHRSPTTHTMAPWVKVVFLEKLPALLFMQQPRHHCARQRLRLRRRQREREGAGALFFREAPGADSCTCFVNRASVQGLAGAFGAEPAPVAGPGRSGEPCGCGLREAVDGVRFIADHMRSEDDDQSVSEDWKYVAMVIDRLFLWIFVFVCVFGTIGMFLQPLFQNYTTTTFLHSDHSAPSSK
Chain of Neuronal acetylcholine receptor; alpha4/beta2 (P43681 whole entry): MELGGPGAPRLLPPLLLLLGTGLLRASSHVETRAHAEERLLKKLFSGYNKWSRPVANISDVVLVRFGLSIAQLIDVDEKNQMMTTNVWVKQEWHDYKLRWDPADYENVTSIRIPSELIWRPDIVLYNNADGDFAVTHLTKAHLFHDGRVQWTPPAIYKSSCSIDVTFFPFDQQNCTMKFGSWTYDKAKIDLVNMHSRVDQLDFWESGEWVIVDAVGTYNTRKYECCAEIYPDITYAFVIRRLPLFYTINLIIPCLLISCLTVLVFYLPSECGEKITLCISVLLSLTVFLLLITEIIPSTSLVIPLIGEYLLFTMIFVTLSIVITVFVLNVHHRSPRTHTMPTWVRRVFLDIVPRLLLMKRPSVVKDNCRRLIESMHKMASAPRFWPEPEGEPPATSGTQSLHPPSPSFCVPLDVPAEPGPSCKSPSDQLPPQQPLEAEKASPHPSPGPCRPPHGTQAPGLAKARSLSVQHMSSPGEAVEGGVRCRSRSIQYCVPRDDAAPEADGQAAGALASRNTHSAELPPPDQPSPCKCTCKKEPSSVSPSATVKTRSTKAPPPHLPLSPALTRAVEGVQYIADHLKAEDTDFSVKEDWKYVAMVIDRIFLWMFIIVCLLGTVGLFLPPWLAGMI
Chain of CYP2D6 (P10635 whole entry): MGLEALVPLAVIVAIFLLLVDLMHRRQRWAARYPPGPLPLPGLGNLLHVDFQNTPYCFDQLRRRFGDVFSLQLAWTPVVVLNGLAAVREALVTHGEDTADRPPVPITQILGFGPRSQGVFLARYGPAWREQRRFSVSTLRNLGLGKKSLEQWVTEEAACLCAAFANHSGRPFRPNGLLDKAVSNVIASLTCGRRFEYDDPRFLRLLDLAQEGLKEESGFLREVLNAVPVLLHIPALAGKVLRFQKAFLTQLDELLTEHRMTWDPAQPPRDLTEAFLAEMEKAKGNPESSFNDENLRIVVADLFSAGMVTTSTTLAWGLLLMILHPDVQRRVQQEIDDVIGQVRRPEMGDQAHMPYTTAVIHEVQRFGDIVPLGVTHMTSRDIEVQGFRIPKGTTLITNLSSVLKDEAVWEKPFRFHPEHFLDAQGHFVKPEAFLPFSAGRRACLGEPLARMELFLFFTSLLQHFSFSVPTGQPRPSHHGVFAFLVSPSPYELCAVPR
Chain of CYP2C9 (P11712 whole entry): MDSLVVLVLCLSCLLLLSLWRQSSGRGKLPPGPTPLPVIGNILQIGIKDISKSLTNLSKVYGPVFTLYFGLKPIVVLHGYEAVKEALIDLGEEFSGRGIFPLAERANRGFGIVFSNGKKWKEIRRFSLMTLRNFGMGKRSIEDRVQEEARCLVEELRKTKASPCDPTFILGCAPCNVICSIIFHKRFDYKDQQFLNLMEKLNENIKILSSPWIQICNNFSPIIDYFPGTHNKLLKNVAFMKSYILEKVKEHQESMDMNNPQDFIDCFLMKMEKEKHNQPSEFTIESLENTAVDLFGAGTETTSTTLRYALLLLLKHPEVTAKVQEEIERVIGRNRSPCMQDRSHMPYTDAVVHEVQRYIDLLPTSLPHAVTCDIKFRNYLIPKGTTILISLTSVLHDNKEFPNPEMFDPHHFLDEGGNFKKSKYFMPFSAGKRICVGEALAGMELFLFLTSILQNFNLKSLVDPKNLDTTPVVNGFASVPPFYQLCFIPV

In the case of `O=C(NCCCCN1CCCCC1)Nc1ccc(-c2ccc(F)cc2)nc1`, the bioavailability (as a rule, dose-corrected exposure relative to a reference, in per cent) in series [1] is 100%. The minimal effective dose with Rattus norvegicus [2] and in the series with Rattus norvegicus [19] was 3 mg/kg each time. The IC50 (usually the concentration that gives 50% inhibition) in [3] was above 30 µM; in series [4], above 30 µM; in series [9] it was 7.5 µM; in [17], 35 µM. In addition, the solubility (thermodynamic) – broadly, solubility found after equilibrating the solid with the medium – in [5] worked out at 121 µM (≈ 44.8 µg/mL). Moreover, the results for the inhibition at 3 µM on CYP3A4 [6], against CYP2C9 and against CYP2D6 were 0%, -17% and 19%, respectively. Moreover, in [7], the exposure AUC(0-t) (as a rule, the area under the concentration-time curve up to a stated or last time point) came out at 318 ng·h/mL. Also, the time to peak (Tmax) (commonly the time at which the peak concentration occurs) in [8] stood at 5.3 h. Also, the total exposure AUC(0-inf) (in general, the area under the concentration-time curve extrapolated to infinity) in [10] was found to be 215 ng·h/mL; in [13] it was 768 ng·h/mL. The Kp in series [11] was found to be 0.3. For the same molecule, the affinity in series [12] corresponds to a Ki of 6 µM. In addition, the half-life (commonly the time in which the quantity being followed falls by half) in series [14] is 3.5 h. Further, the microsomal CLint (commonly a measure of how fast metabolising enzymes remove a compound, apart from limits set by blood flow) in series [15] is below 5 µL/min/mg. The peak level with Rattus norvegicus [16] (Cmax) was 40 ng/mL. In the series on CYP3A4 [18], the remaining at 1 h was found to be 75%.
